Source: PubChem BioAssay (several laboratories)
Sampled rows, rich in hits. Any-hit rate of the full collection: about 1.2%.
Insulin prom inh: TRM-6 insulin promoter activity inhibition. TRM-6 cells (human fetal islet line), insulin promoter-eGFP reporter, imaging; reporter expression induced with tamoxifen. inhibition, % at 2 µM. 130,000 tested, 0.9% active. AID 1273;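 active means inhibition above the mean plus 3 SD, with well images judged a real hit on visual review, cut at about 60% in these data, passing the limit was not always enough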
TNAP act hiacc: TNAP (human) activation, high acceptor; purified TNAP, CDP-star luminescence, 1 M DEA, 30 min; hits give high values; 0 = EDTA background, 1 = DMSO-only activity; P05186; activation factor at 20 µM; 200,000 tested, under 10 active;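 active means activation factor at least 2 at 20 µM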
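Control set: EDTA negative control, DMSO positive control / Assay system: human TNAP / Quantity: TNAP 1/800 final / Evaluation: TNAP activation factor scaled between EDTA and DMSO control wells / Measured by: luminescent substrate turnover signal / Compound dosing: one dose, 20 µM / Times: 30 min enzyme reaction at room temperature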
TNAP inh hi DEA: blocks human TNAP under high phosphate acceptor concentration; purified TNAP, CDP-star luminescence, 1 M DEA; inhibition, % at 20 µM; 200,000 tested, 0.03% active;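 active means over 50% inhibition of tissue-nonspecific alkaline phosphatase at 20 µM in the single-dose screen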
TNAP inh no acc: inhibitors of human TNAP without phosphate acceptor | P05186 | purified TNAP, CDP-star luminescence, 30 min | inhibition, % at 20 µM | 200,000 tested, 0.26% active | AID 1012;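 active means tissue-nonspecific alkaline phosphatase inhibition above about 50% at 20 µM in the single-dose screen, limit read from the data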
HMGR II inh: inhibitors of class II HMG-CoA reductase from Enterococcus faecalis; purified E. faecalis HMGR, NADPH absorbance 340 nm kinetic; inhibition, % at 10 µM; 190,000 tested, 0.41% active; AID 1066;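 active means inhibition above a set limit, the median over all tested compounds plus 3 SD, cut at about 9.5% in these data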;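 further: enzyme runs in reverse so mevalonate oxidation gives rising NADPH absorbance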
A number is an active result; i = inactive; nt = not tested or not shown.

SMILES	Insulin prom inh	TNAP act hiacc	TNAP inh hi DEA	TNAP inh no acc	HMGR II inh
CCOC(=O)c1c(NC(C)=O)sc2c(OC)c(Br)ccc12	i	i	i	i	i
O=S(=O)(Nc1ccc(N=Nc2ccccc2)cc1)c1ccccc1	nt	i	i	i	i
O=C(O)c1cnc2ccccc2n1	85	i	i	i	i
C[C@@H](c1ncncc1F)[C@](O)(Cn1cncn1)c1ccc(F)cc1F	nt	i	i	i	i
COc1cc(C(=O)Nc2cc(-c3nc4cc(C)ccc4o3)ccc2C)cc(OC)c1OC	i	i	i	i	i
Cc1ccc(Sc2nc([N+](=O)[O-])nn2C)cc1	nt	i	i	i	i
